Laboratory results published in ChEMBL document CHEMBL1124901 (J Med Chem, 1990).
Blank lines part the entries; values can stand above or below the molecule they belong to.

Tests used:
[1] = Partition coefficient (logP); type: physicochemical; conditions: octanol/water
[2] = biological target: Dopamine receptor; experiment: In vitro inhibition of [3H]spiperone binding to Dopamine receptor D2 in Macaca nemestrina striatal membranes; design: species or system Striatum, Membrane
How it was run: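 Caudate tissue from adult Macaca nemestrina brains, homogenized in ice-cold 50 mM potassium phosphate pH 7.4, washed twice by centrifugation at 30000g and stored at -70 °C. Assay used 25-50 µg protein in 50 mM Tris-HCl, 120 mM NaCl, 5 mM CaCl2, 1 mM MgCl2, pH 7.4, with 0.2 nM [3H]spiperone for 30 min at 37 °C. Bound ligand was collected by filtration and counted by scintillation. Nonspecific binding was defined with 1 µM cis-flupenthixol. Ki was taken from competitive displacement.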

[3] = test system: Rattus norvegicus; experiment: In vivo tissue biodistribution behavior of high specific activity was determined in rat whole brain at 5 min postinjection of radiolabeled compound; type: ADME, organism-based
How it was run: (§1)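 Female Sprague-Dawley rats (200-250 g) under light ether anesthesia received 50-100 µCi of the 18F-labelled ligand (>1000 Ci/mmol) in 0.2 mL buffered saline into the femoral vein. Food and water were free until decapitation. Blood was drawn by cardiac puncture and the femur and brain regions were taken. Tissues were weighed and gamma counted. Values are %ID/g, mean ± SD of 4-5 rats.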

[4] = test system: Rattus norvegicus; experiment: In vivo tissue biodistribution behavior of high specific activity was determined in rat blood at 30 min postinjection of radiolabeled compound; type: ADME, organism-based; conditions: 0.5 h; how it was run: as §1
[5] = test system: Rattus norvegicus; experiment: In vivo tissue biodistribution behavior of high specific activity was determined in rat blood at 5 min postinjection of radiolabeled compound; type: ADME, organism-based; how it was run: as §1
[6] = test system: Rattus norvegicus; experiment: In vivo tissue biodistribution behavior of high specific activity was determined in rat bone at 30 min postinjection of radiolabeled compound; type: ADME, organism-based, Bone element; conditions: 0.5 h; how it was run: as §1
[7] = test system: Rattus norvegicus; experiment: In vivo tissue biodistribution behavior of high specific activity was determined in rat bone at 5 min postinjection of radiolabeled compound; type: ADME, organism-based, Bone element; how it was run: as §1
[8] = test system: Rattus norvegicus; experiment: In vivo tissue biodistribution behavior of high specific activity was determined in rat cerebellum at 30 min postinjection of radiolabeled compound; type: ADME, organism-based; conditions: 0.5 h; how it was run: as §1
[9] = test system: Rattus norvegicus; experiment: In vivo tissue biodistribution behavior of high specific activity was determined in rat cerebellum at 5 min postinjection of radiolabeled compound; type: ADME, organism-based; how it was run: as §1
[10] = test system: Rattus norvegicus; experiment: In vivo tissue biodistribution behavior of high specific activity was determined in rat striatum at 30 min postinjection of radiolabeled compound; type: ADME, organism-based; conditions: 0.5 h; how it was run: as §1
[11] = test system: Rattus norvegicus; experiment: In vivo tissue biodistribution behavior of high specific activity was determined in rat striatum at 5 min postinjection of radiolabeled compound; type: ADME, organism-based; how it was run: as §1
[12] = test system: Rattus norvegicus; experiment: In vivo tissue biodistribution behavior of high specific activity was determined in rat whole brain at 30 min postinjection of radiolabeled compound; type: ADME, organism-based; conditions: 0.5 h; how it was run: as §1
[13] = test system: Rattus norvegicus; experiment: In vivo tissue biodistribution behavior of high specific activity was determined in rat whole brain at 60 min postinjection of radiolabeled compound; type: ADME, organism-based; conditions: 1 h; how it was run: as §1
[14] = test system: Rattus norvegicus; experiment: In vivo tissue biodistribution behavior of high specific activity was determined in rat blood at 60 min postinjection of radiolabeled compound; type: ADME, organism-based; conditions: 1 h; how it was run: as §1
[15] = test system: Rattus norvegicus; experiment: In vivo tissue biodistribution behavior of high specific activity was determined in rat bone at 60 min postinjection of radiolabeled compound; type: ADME, organism-based, Bone element; conditions: 1 h; how it was run: as §1
[16] = test system: Rattus norvegicus; experiment: In vivo tissue biodistribution behavior of high specific activity was determined in rat cerebellum at 60 min postinjection of radiolabeled compound; type: ADME, organism-based; conditions: 1 h; how it was run: as §1
[17] = test system: Rattus norvegicus; experiment: In vivo tissue biodistribution behavior of high specific activity was determined in rat striatum at 60 min postinjection of radiolabeled compound; type: ADME, organism-based; conditions: 1 h; how it was run: as §1
[18] = In vivo tissue biodistribution behavior of high specific activity was determined in whole brain at 60 min postinjection of radiolabeled compound; type: ADME, organism-based; conditions: 1 h; how it was run: as §1
[19] = Dissociation constant of the compound; value ranges from 0.81-1.2 nM; type: physicochemical

SMILES: COc1c(Cl)cc(Cl)c(O)c1C(=O)NC[C@H]1CCCN1CCC(C)F (stereo not given in full)
logP [1]: 1.5 | Ki [2]: 2620 nM

SMILES: COc1c(Cl)cc(Cl)c(O)c1C(=O)NC[C@@H]1CCCN1CC[18F]
Tissue concentration [3]: 0.52 % injected dose g-1 | Tissue concentration [4]: 0.07 % injected dose g-1 | Tissue concentration [5]: 0.16 % injected dose g-1 | Tissue concentration [6]: 0.23 % injected dose g-1 | Tissue concentration [7]: 0.2 % injected dose g-1 | Tissue concentration [8]: 0.05 % injected dose g-1 | Tissue concentration [9]: 0.42 % injected dose g-1 | Tissue concentration [10]: 0.09 % injected dose g-1 | Tissue concentration [11]: 0.62 % injected dose g-1 | Tissue concentration [12]: 0.06 % injected dose g-1

SMILES: COc1c(Cl)cc(Cl)c(O)c1C(=O)NC[C@@H]1CCCN1CCF
logP [1]: 0.55 | Ki [2]: 159 nM

SMILES: CCCCN1CCC[C@H]1CNC(=O)c1c(O)c(Cl)cc(Cl)c1OC
logP [1]: 2.28 | Ki [2]: 41.1 nM

SMILES: COc1c(Cl)cc(Cl)c(O)c1C(=O)NC[C@@H]1CCCN1CCC(C)F (stereo not given in full)
logP [1]: 1.5 | Ki [2]: 2610 nM

SMILES: CCCN1CCC[C@H]1CNC(=O)c1c(O)c(Cl)cc(Cl)c1OC
logP [1]: 1.75 | Ki [2]: 17.3 nM

SMILES: CCN1CCC[C@H]1CNC(=O)c1c(O)c(Cl)cc(Cl)c1OC [RACLOPRIDE]
Kd [19]: 0.81 nM

Now from value to molecule:

Tissue concentration [3]: 0.71 % injected dose g-1 | Tissue concentration [13]: 0.06 % injected dose g-1 | Tissue concentration [4]: 0.09 % injected dose g-1 | Tissue concentration [5]: 0.21 % injected dose g-1 | Tissue concentration [14]: 0.06 % injected dose g-1 | Tissue concentration [6]: 0.24 % injected dose g-1 | Tissue concentration [7]: 0.22 % injected dose g-1 | Tissue concentration [15]: 0.39 % injected dose g-1 | Tissue concentration [8]: 0.08 % injected dose g-1 | Tissue concentration [9]: 0.58 % injected dose g-1 | Tissue concentration [16]: 0.05 % injected dose g-1 | Tissue concentration [10]: 0.12 % injected dose g-1 | Tissue concentration [11]: 0.87 % injected dose g-1 | Tissue concentration [17]: 0.09 % injected dose g-1 | Tissue concentration [12]: 0.1 % injected dose g-1
SMILES: COc1c(Cl)cc(Cl)c(O)c1C(=O)NC[C@@H]1CCCN1CCCC[18F]

Tissue concentration [3]: 1.16 % injected dose g-1 | Tissue concentration [18]: 0.04 % injected dose g-1 | Tissue concentration [4]: 0.1 % injected dose g-1 | Tissue concentration [5]: 0.26 % injected dose g-1 | Tissue concentration [14]: 0.05 % injected dose g-1 | Tissue concentration [6]: 0.34 % injected dose g-1 | Tissue concentration [7]: 0.28 % injected dose g-1 | Tissue concentration [15]: 0.54 % injected dose g-1 | Tissue concentration [8]: 0.09 % injected dose g-1 | Tissue concentration [9]: 0.98 % injected dose g-1 | Tissue concentration [16]: 0.03 % injected dose g-1 | Tissue concentration [10]: 0.13 % injected dose g-1 | Tissue concentration [11]: 1.5 % injected dose g-1 | Tissue concentration [17]: 0.07 % injected dose g-1 | Tissue concentration [12]: 0.11 % injected dose g-1
SMILES: COc1c(Cl)cc(Cl)c(O)c1C(=O)NC[C@@H]1CCCN1CCC[18F]

logP [1]: 1.6 | Ki [2]: 88.5 nM
SMILES: COc1c(Cl)cc(Cl)c(O)c1C(=O)NC[C@@H]1CCCN1CCCCF

logP [1]: 1.07 | Ki [2]: 130 nM
SMILES: COc1c(Cl)cc(Cl)c(O)c1C(=O)NC[C@@H]1CCCN1CCCF
